For one series, the target named is T1, Aurora kinase A (Homo sapiens, UniProt O14965).
T1 sequence (O14965 whole entry): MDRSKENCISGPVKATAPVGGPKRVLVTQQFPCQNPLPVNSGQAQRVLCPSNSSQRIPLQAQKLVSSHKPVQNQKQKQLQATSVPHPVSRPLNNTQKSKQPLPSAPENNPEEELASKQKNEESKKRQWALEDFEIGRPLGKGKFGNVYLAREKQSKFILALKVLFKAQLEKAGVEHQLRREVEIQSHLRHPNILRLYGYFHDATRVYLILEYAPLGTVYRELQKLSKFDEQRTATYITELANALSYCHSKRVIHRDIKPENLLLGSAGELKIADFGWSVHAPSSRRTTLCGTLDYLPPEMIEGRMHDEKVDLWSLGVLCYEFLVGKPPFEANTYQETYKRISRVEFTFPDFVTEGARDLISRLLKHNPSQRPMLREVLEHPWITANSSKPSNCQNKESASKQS
Nature of the series: Inhibition of Aurora A (unknown origin) using FAM-labelled peptide as substrate pretreated for 10 mins followed by substrate addition and measured after 60 mins by fluorescence assay. A digest of the protocol: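 Kinase IC50 values are the mean of at least two independent experiments; selectivity is the Aurora A/B ratio of these IC50s.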

Another series has as its system K562. Description: Antiproliferative activity against human K562 cells after 48 hrs by CCK8 assay. The conditions noted are these: Homo sapiens, K562, 48 h; read-out: IC50. The series is classed as functional, cell-based.
In the next series the test system is SK-BR-3. Nature of the series: Antiproliferative activity against human SKBR3 cells after 48 hrs by CCK8 assay. The format is functional, cell-based. The conditions noted are these: Homo sapiens, SK-BR-3, 48 h; read-out: IC50. For orientation: Formazan colour is commonly taken as a measure of viable cells.
Another series concerns the target Aurora kinase B (Homo sapiens, UniProt Q96GD4). Nature of the series: Inhibition of Aurora B in human 293T cells assessed as reduction in histone H3 phosphorylation at Ser10 residue at 1 to 2 uM after 24 hrs by Western blot analysis. The series is classed as cell-based. A digest of the protocol:
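293T cells treated 24 h with increasing doses or 0.1% DMSO control; lysates probed by Western blot for p-Aurora A (Thr288) and p-histone H3 (Ser10), with GAPDH as loading control.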

In another series the test system is MDA-MB-231. Description: Induction of apoptosis in human MDA-MB-231 cells assessed as annexin-V positive cells at 2 uM after 48 hrs by Annexin-V-FITC/propidium iodide staining based flow cytometry (reference value: 15.46 +/- 1.18%). The series is classed as functional. Background: A flow cytometer gives signals particle by particle.
In series [1] the test system is Mus musculus. Nature of the series: Toxicity in BALB/c athymic nude mouse xenografted with human MDA-MB-231 cells assessed as effect on kidney weight at 30 mg/kg, ig administered every 2 days for 18 days measured post last dose. The conditions noted are these: in vivo, po. The series is classed as organism-based. A digest of the protocol:
(§1)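 Xenograft-bearing nude mice dosed intragastrically every 2 days for 18 days; body weight tracked throughout. After treatment ended, liver, lung, kidney and spleen weighed in untreated, vehicle and dosed groups; unpaired two-tailed t-test; mean ±SD, n=4.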
For orientation: A xenograft is tissue or cells of one species grown in another, often human tumour cells in immunodeficient mice.

Series [2] concerns Mus musculus. Nature of the series: Toxicity in BALB/c athymic nude mouse xenografted with human MDA-MB-231 cells assessed as effect on lung weight at 30 mg/kg, ig administered every 2 days for 18 days measured post last dose. The conditions noted are these: in vivo, po. The format is organism-based. In outline:
as §1

The test system of series [3] is Mus musculus. Nature of the series: Toxicity in BALB/c athymic nude mouse xenografted with human MDA-MB-231 cells assessed as effect on spleen weight at 30 mg/kg, ig administered every 2 days for 18 days measured post last dose. The series is classed as organism-based. The conditions noted are these: in vivo, po. In outline: as §1
For series [4], the system named is Mus musculus. Description: Toxicity in BALB/c athymic nude mouse xenografted with human MDA-MB-231 cells assessed as effect on WBC level at 30 mg/kg, ig administered every 2 days for 18 days measured post last dose. The conditions noted are these: in vivo, po. The series is classed as organism-based. A digest of the protocol:
(§2)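 After the 18-day intragastric course (every 2 days), blood cell counts taken from untreated, vehicle and dosed mice; groups compared by unpaired two-tailed t-test; mean ±SD, n=4.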

The subject of series [5] is Mus musculus. Description: Toxicity in BALB/c athymic nude mouse xenografted with human MDA-MB-231 cells assessed as effect on RBC level at 30 mg/kg, ig administered every 2 days for 18 days measured post last dose. The format is organism-based. The conditions noted are these: in vivo, po. A digest of the protocol: as §2
For series [6], the system named is Mus musculus. Nature of the series: Toxicity in BALB/c athymic nude mouse xenografted with human MDA-MB-231 cells assessed as effect on RDW-CV level at 30 mg/kg, ig administered every 2 days for 18 days measured post last dose. The series is classed as organism-based. The conditions noted are these: in vivo, po. A digest of the protocol: as §2
Series [7] deals with Mus musculus. Description: Toxicity in BALB/c athymic nude mouse xenografted with human MDA-MB-231 cells assessed as effect on HCT level at 30 mg/kg, ig administered every 2 days for 18 days measured post last dose. The series is classed as organism-based. The conditions noted are these: in vivo, po. A digest of the protocol: as §2
For series [8], the system named is Mus musculus. Description: Toxicity in BALB/c athymic nude mouse xenografted with human MDA-MB-231 cells assessed as effect on MCV level at 30 mg/kg, ig administered every 2 days for 18 days measured post last dose. The format is organism-based. The conditions noted are these: in vivo, po. A digest of the protocol: as §2
Series [9] deals with Mus musculus. Nature of the series: Toxicity in BALB/c athymic nude mouse xenografted with human MDA-MB-231 cells assessed as effect on RDW-SD level at 30 mg/kg, ig administered every 2 days for 18 days measured post last dose. The series is classed as organism-based. The conditions noted are these: in vivo, po. A digest of the protocol:
as §2

Series [10] deals with Voltage-gated inwardly rectifying potassium channel KCNH2 (Homo sapiens, UniProt Q12809). Nature of the series: Inhibition of human ERG expressed in CHO cells at -80 mV holding potential by whole-cell patch clamp method. The format is cell-based.

Some results are limits rather than exact numbers.

Chain of Aurora kinase B (Q96GD4 whole entry): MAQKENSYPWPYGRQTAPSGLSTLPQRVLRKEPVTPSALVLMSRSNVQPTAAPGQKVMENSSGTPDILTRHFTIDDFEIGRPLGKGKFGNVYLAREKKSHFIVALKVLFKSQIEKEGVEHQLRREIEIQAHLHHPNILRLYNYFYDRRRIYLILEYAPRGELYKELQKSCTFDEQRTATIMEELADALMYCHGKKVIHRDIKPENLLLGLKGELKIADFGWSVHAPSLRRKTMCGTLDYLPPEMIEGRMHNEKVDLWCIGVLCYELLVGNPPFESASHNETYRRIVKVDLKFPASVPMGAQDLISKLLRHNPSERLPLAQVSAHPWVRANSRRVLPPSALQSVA
Chain of Voltage-gated inwardly rectifying potassium channel KCNH2 (Q12809 whole entry): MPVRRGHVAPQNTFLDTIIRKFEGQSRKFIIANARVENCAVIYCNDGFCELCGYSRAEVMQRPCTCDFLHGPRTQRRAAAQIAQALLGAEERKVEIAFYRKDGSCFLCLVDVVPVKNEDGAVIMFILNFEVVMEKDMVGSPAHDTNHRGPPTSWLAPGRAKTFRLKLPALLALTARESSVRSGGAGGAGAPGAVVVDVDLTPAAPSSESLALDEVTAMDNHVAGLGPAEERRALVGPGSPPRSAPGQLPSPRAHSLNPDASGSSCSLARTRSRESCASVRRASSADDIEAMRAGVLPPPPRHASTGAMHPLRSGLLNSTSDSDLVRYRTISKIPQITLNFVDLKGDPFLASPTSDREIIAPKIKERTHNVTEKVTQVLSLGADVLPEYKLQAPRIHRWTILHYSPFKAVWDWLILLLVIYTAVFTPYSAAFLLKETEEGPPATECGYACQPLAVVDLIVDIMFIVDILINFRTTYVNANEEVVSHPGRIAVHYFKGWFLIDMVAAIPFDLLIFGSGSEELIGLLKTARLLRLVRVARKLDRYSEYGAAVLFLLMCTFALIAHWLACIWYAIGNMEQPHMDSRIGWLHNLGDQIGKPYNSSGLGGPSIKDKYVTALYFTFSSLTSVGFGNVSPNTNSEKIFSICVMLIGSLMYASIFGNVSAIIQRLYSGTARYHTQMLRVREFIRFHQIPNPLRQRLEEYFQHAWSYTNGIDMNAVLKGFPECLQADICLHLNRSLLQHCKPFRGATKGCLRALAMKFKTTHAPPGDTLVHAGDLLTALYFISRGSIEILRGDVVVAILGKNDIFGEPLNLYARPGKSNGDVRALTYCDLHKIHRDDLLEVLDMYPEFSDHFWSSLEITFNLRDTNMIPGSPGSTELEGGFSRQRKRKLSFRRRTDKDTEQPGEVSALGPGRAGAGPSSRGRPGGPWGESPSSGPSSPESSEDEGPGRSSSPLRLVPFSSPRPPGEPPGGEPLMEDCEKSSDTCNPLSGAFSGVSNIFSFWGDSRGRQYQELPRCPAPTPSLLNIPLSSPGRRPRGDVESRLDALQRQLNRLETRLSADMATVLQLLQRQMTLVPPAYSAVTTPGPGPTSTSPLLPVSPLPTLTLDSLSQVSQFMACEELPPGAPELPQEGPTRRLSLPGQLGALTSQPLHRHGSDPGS

`CCOC(=O)C1CCN(c2ccc3c(Nc4cc(C)[nH]n4)nc(-c4ccccc4)nc3c2)CC1`: the concentration for half-maximal inhibition (IC50) was 0.038 µM on Aurora kinase A, 1.09 µM in the series with K562, 2.4 µM in the series on SK-BR-3 and above 10 µM in series [10]. For the same compound, the “inhibition (INH)” value on Aurora kinase B is given as “Not Active”. The Activity is given as 42.33% in the series on MDA-MB-231; “Non-Toxic” in the series on Mus musculus [1]; “Non-Toxic” in the series on Mus musculus [2]; “Non-Toxic” in the series with Mus musculus [3]; “Non-Toxic” in the series on Mus musculus [4]; “Non-Toxic” in the series with Mus musculus [5]. Besides, the Activity entry in the series on Mus musculus [6], in the series on Mus musculus [7], with Mus musculus [8] and with Mus musculus [9] was “Non-Toxic” each time.

As usually defined, the IC50 is the concentration at which inhibition is half-maximal.

The values are drawn from ChEMBL document CHEMBL4270643, “Structure-based drug design: Synthesis and biological evaluation of quinazolin-4-amine derivatives as selective Aurora A kinase inhibitors” (Eur J Med Chem, 2018).
